For assay [1] the following is noted: non-acetylated form; ref [28]; cited from earlier work.
The target of assay [2] is holo-CaM (Ca-bound human calmodulin) (Homo sapiens, UniProt P0DP23). Nature of the assay: NMR titration. Conditions: compared with literature membrane binding, [55], [56]. The procedure, abridged:
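Human CaM was expressed in E. coli and purified, ¹⁵N-labelled, holo form, held constant at 100 μM. It was titrated with N-acetylated α-syn, as the 1–19 peptide or the full-length protein, in 50 mM MES, 100 mM NaCl, 3 mM CaCl₂, pH 6.4, 5% D₂O. Amide shifts were read by ¹⁵N HSQC at 800 MHz, 310 K. Ten amides were scaled to one reference residue and fitted globally to a two-state 1:1 model.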

The next assay relates to apo-CaM. Conditions: non-acetylated α-syn; ref [28], [29]; cited from earlier work.
For the next assay, the target named is CaM. To be noted: non-acetylated α-syn, cited from earlier work.
For assay [3] the following is noted: ref [36]; cited from earlier work.

The values below come from paper PMC3758425 (Biochemistry, 2013).

“Also recorded” adds a separate entry of the source.

“α-syn: Full-length non-acetylated α-syn expressed in E. coli”: the “competition of CaM with membrane for α-syn binding” value in assay [1] is recorded as “CaM can compete with the membrane for α-syn binding”. Besides, the “binding constant to holo-CaM relative to membranes containing anionic lipids” value in assay [2] is reported as “comparable”. The “interaction with apo-CaM in earlier studies” value with apo-CaM was “There is disagreement whether apo-CaM can interact with α-syn; also recorded: one report seeing interaction only in the presence of calcium-bound (holo-) CaM whereas the other observed little difference between the two forms”. The “binding affinity (two earlier studies)” value at CaM (ref [28], [29]) is on record as “submicromolar range”. Also, on CaM (read-out: dissociation constant (later study), ref [30]), the Kd was approximately 10 µM. Also, the “affinity for negatively charged membranes, effect of N-terminal acetylation” value in assay [3] was “N-terminal acetylation increases its affinity for negatively charged membranes”.
